According to ChEMBL document CHEMBL1208666, “Novel 6,8-dibromo-4(3H)quinazolinone derivatives of anti-bacterial and anti-fungal activities” (2010):
In brackets after ≈: the same amount, converted by molar mass. Activity calls are given as the source filed them. No cut-off for these calls is given here.

Tests used:
Pseudomonas aeruginosa [1] = test: Antibacterial activity against Pseudomonas aeruginosa at 100 ug/ml after 24 hrs by paper disc diffusion technique; type: functional; settings: read-out: IZ
Method in brief: (§1)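 Paper disc diffusion on Mueller Hinton agar, autoclaved at 120 °C for 30 min. Medium at 40–50 °C was seeded at 1 ml/100 ml with a 10^5 cfu/ml suspension matched to 0.9 McFarland. It was poured 3–4 mm deep, and discs with compound in DMSO were laid on it. Plates were pre-incubated 1 h at room temperature, then 37 °C for 24 h. The inhibition zone was measured.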

Escherichia coli [2] = test: Antibacterial activity against Escherichia coli O157 after 24 hrs by agar streak dilution method; type: functional; settings: O157, 24 h
Salmonella typhimurium [3] = test: Antibacterial activity against Salmonella Typhimurium at 100 ug/ml after 24 hrs by paper disc diffusion technique; type: functional, Salmonella enterica subsp. enterica serovar Typhimurium; settings: Salmonella enterica, read-out: IZ; method in brief: as §1
Bacillus cereus [4] = test: Antibacterial activity against Bacillus cereus after 24 hrs by agar streak dilution method; type: functional
Method in brief: (§2)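 Agar streak dilution on Mueller Hinton agar. Compound stock in DMSO was added in graded amounts to molten sterile agar at 40–50 °C. This was poured 3–4 mm deep and left to solidify. Bacterial suspension of about 10^5 cfu/ml was applied to the serially diluted plates. Plates were incubated at 37 °C for 24 h to read the MIC. Strains were food-poisoning isolates from animal byproducts.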

Escherichia coli [5] = test: Antibacterial activity against Escherichia coli O157 at 100 ug/ml after 24 hrs by paper disc diffusion technique; type: functional; settings: O157, 24 h, read-out: IZ
Aspergillus flavus [6] = test: Antifungal activity against Aspergillus flavus after 48 hrs by agar streak dilution method; type: functional
Method in brief: (§3)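 Fungal MIC by agar streak dilution on Sabouraud dextrose agar. Compound stock in DMSO was added in graded amounts to molten sterile medium at 40–50 °C. This was poured 3–4 mm deep and left to solidify. Fungal suspension of about 10^5 cfu/ml was applied to the serially diluted plates. Plates were incubated at 37 °C for 48 h.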

Salmonella typhimurium [7] = test: Antibacterial activity against Salmonella Typhimurium after 24 hrs by agar streak dilution method; type: functional, Salmonella enterica subsp. enterica serovar Typhimurium; settings: Salmonella enterica; method in brief: as §2
Candida albicans [8] = test: Antifungal activity against Candida albicans at 100 ug/ml after 48 hrs by paper disc diffusion technique; type: functional; settings: read-out: IZ
Method in brief: (§4)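 Paper disc diffusion on Sabouraud dextrose agar, autoclaved at 120 °C for 30 min. Medium at 40–50 °C was seeded at 1 ml/100 ml with a 10^5 cfu/ml fungal suspension matched to 0.9 McFarland. It was poured 3–4 mm deep, and compound discs in DMSO were applied. Plates were pre-incubated 1 h at room temperature, then 28 °C for 48 h. The inhibition zone was recorded.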

Bacillus cereus [9] = test: Antibacterial activity against Bacillus cereus at 100 ug/ml after 24 hrs by paper disc diffusion technique; type: functional; settings: read-out: IZ; method in brief: as §1
Pseudomonas aeruginosa [10] = test: Antibacterial activity against Pseudomonas aeruginosa after 24 hrs by agar streak dilution method; type: functional; method in brief: as §2
Candida albicans [11] = test: Antifungal activity against Candida albicans after 48 hrs by agar streak dilution method; type: functional; method in brief: as §3
Listeria monocytogenes [12] = test: Antibacterial activity against Listeria monocytogenes after 24 hrs by agar streak dilution method; type: functional; method in brief: as §2
Listeria monocytogenes [13] = test: Antibacterial activity against Listeria monocytogenes at 100 ug/ml after 24 hrs by paper disc diffusion technique; type: functional; settings: read-out: IZ; method in brief: as §1
Staphylococcus aureus [14] = test: Antibacterial activity against Staphylococcus aureus after 24 hrs by agar streak dilution method; type: functional; method in brief: as §2
Aspergillus flavus [15] = test: Antifungal activity against Aspergillus flavus at 100 ug/ml after 48 hrs by paper disc diffusion technique; type: functional; settings: for zone of inhibition at 100 µg/mL: read-out: IZ; method in brief: as §4
Staphylococcus aureus [16] = test: Antibacterial activity against Staphylococcus aureus at 100 ug/ml after 24 hrs by paper disc diffusion technique; type: functional; settings: read-out: IZ; method in brief: as §1

| Compound | zone of inhibition at 100 µg/mL (Pseudomonas aeruginosa [1]) | MIC (Escherichia coli [2]) | zone of inhibition at 100 µg/mL (Salmonella typhimurium [3]) | MIC (Bacillus cereus [4]) | zone of inhibition at 100 µg/mL (Escherichia coli [5]) | MIC (Aspergillus flavus [6]) | MIC (Salmonella typhimurium [7]) | zone of inhibition at 100 µg/mL (Candida albicans [8]) | zone of inhibition at 100 µg/mL (Bacillus cereus [9]) | MIC (Pseudomonas aeruginosa [10]) | MIC (Candida albicans [11]) | MIC (Listeria monocytogenes [12]) | zone of inhibition at 100 µg/mL (Listeria monocytogenes [13]) | MIC (Staphylococcus aureus [14]) | zone of inhibition at 100 µg/mL (Aspergillus flavus [15]) | zone of inhibition at 100 µg/mL (Staphylococcus aureus [16]) | inhibition zone (IZ) (Aspergillus flavus [15]) |
| --- | --- | --- | --- | --- | --- | --- | --- | --- | --- | --- | --- | --- | --- | --- | --- | --- | --- |
| O=C(N/N=C/c1ccc2ccccc2c1)c1ccc(-n2c(-c3ccccc3)nc3c(Br)cc(Br)cc3c2=O)cc1 | 13 mm | 25 µg/mL (≈ 38.3 µM) | 12 mm | 50 µg/mL (≈ 76.6 µM) | 13 mm | 0.39 µg/mL (≈ 0.598 µM) | 50 µg/mL (≈ 76.6 µM) | 13 mm | 12 mm | 25 µg/mL (≈ 38.3 µM) | 25 µg/mL (≈ 38.3 µM) | 3.12 µg/mL (≈ 4.79 µM) | 16 mm | 25 µg/mL (≈ 38.3 µM) | 26 mm | 14 mm |  |
| O=C(NN1C(=O)C=CC1=O)c1ccc(-n2c(-c3ccccc3)nc3c(Br)cc(Br)cc3c2=O)cc1 | 11 mm | > 50 µg/mL | 17 mm | 50 µg/mL (≈ 84.1 µM) | 9 mm | 4.5 µg/mL (≈ 7.57 µM) | 2.9 µg/mL (≈ 4.88 µM) | 10 mm | 9 mm | > 50 µg/mL | 25 µg/mL (≈ 42.1 µM) | > 50 µg/mL | 11 mm | > 50 µg/mL | 17 mm | 9 mm |  |
| O=C(N/N=C/c1ccco1)c1ccc(-n2c(-c3ccccc3)nc3c(Br)cc(Br)cc3c2=O)cc1 | 8 mm | > 50 µg/mL | 16 mm | 50 µg/mL (≈ 84.4 µM) | 9 mm |  | 5 µg/mL (≈ 8.44 µM) | 12 mm | 12 mm | > 50 µg/mL | 25 µg/mL (≈ 42.2 µM) | > 50 µg/mL | 11 mm | 20 µg/mL (≈ 33.8 µM) |  | 13 mm | inactive |
| Cc1ccc(C2SCC(=O)N2NC(=O)c2ccc(-n3c(-c4ccccc4)nc4c(Br)cc(Br)cc4c3=O)cc2)cc1 (configuration not stated) | 16 mm | > 50 µg/mL | 15 mm | 50 µg/mL (≈ 72.4 µM) | 9 mm | 12.5 µg/mL (≈ 18.1 µM) | 7 µg/mL (≈ 10.1 µM) | 10 mm | 9 mm | 10.1 µg/mL (≈ 14.6 µM) | 30 µg/mL (≈ 43.5 µM) | 50 µg/mL (≈ 72.4 µM) | 10 mm | > 50 µg/mL | 16 mm | 10 mm |  |
| O=C(NN1C(=O)c2ccccc2C1=O)c1ccc(-n2c(-c3ccccc3)nc3c(Br)cc(Br)cc3c2=O)cc1 | 11 mm | 50 µg/mL (≈ 77.6 µM) | 11 mm | 5.5 µg/mL (≈ 8.54 µM) | 11 mm | 0.39 µg/mL (≈ 0.605 µM) | > 50 µg/mL | 9 mm | 16 mm | > 50 µg/mL | 50 µg/mL (≈ 77.6 µM) | > 50 µg/mL | 10 mm | > 50 µg/mL | 25 mm | 10 mm |  |
| COc1ccc(C2SCC(=O)N2NC(=O)c2ccc(-n3c(-c4ccccc4)nc4c(Br)cc(Br)cc4c3=O)cc2)cc1 (configuration not stated) | 11 mm | 45 µg/mL (≈ 63.7 µM) | 12 mm | 1.9 µg/mL (≈ 2.69 µM) | 11 mm | 1.56 µg/mL (≈ 2.21 µM) | 40 µg/mL (≈ 56.6 µM) | 10 mm | 18 mm | 50 µg/mL (≈ 70.8 µM) | 25 µg/mL (≈ 35.4 µM) | > 50 µg/mL | 11 mm | 45 µg/mL (≈ 63.7 µM) | 20 mm | 10 mm |  |
| O=C(N/N=C/c1ccc(Cl)c(Cl)c1)c1ccc(-n2c(-c3ccccc3)nc3c(Br)cc(Br)cc3c2=O)cc1 | 14 mm | 25 µg/mL (≈ 37.2 µM) | 11 mm | 1.56 µg/mL (≈ 2.32 µM) | 14 mm | 19 µg/mL (≈ 28.3 µM) | 50 µg/mL (≈ 74.5 µM) | 11 mm | 17 mm | 25 µg/mL (≈ 37.2 µM) | 25 µg/mL (≈ 37.2 µM) | 25 µg/mL (≈ 37.2 µM) | 13 mm | 25 µg/mL (≈ 37.2 µM) | 12 mm | 14 mm |  |
| Cc1nnc(-c2ccc(-n3c(-c4ccccc4)nc4c(Br)cc(Br)cc4c3=O)cc2)o1 | 12 mm | 25 µg/mL (≈ 46.5 µM) | 12 mm | 1.56 µg/mL (≈ 2.9 µM) | 14 mm | 9.5 µg/mL (≈ 17.7 µM) | 50 µg/mL (≈ 92.9 µM) | 11 mm | 17 mm | 50 µg/mL (≈ 92.9 µM) | 25 µg/mL (≈ 46.5 µM) | 12.5 µg/mL (≈ 23.2 µM) | 15 mm | 12.5 µg/mL (≈ 23.2 µM) | 18 mm | 15 mm |  |
